The results in this text go back to ChEMBL document CHEMBL3098010, “Synthesis and biological evaluation of 3-hydroxymethyl-5-(1H-1,2,3-triazol) isoxazolidines” (Bioorg Med Chem, 2013).

Each structure is given as a SMILES string. Activity calls are given as the source filed them. The rule behind the calls is not given here.

The subject of assay [1] is FTC-133. Put plainly: Induction of apoptosis in human FTC-133 cells assessed as caspase-3 positive cells at 5 uM after 24 hrs by immunohistochemical analysis. The assay is classed as functional, cell-based. In outline:
(§1)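 Cells on chamber slides are treated 24 h with 5 µM compound, then fixed in 4% paraformaldehyde for 20 min. Unspecific sites are blocked with 1% NGS for 1 h, then cells are incubated overnight at 37 °C with mouse anti-caspase-3 (1:200) and a TRITC anti-mouse secondary. Caspase-3-positive cells are counted by fluorescence microscopy in four fields per coverslip across four experiments.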

Assay [2] deals with FTC-133. Put plainly: Cytotoxicity against human FTC-133 cells after 24 hrs by MTT assay. The format is functional, cell-based. The note with it: FTC-133, 24 h. The gist of the method: (§2)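 FTC-133 (DMEM, 2 mM GlutaMAX, 10% FBS) and 8305C (MEM, 2 mM GlutaMAX, 10% FBS, 1% non-essential amino acids) cells are exposed to compound at 0.5–20 µM for 24 h at 37 °C, 5% CO2. MTT is added (20 µL of 0.5% in PBS, pH 7.4) for 1 h, then dissolved in DMSO and read at 570 nm. IC50 is taken graphically from dose–effect curves. Mean of four independent experiments in triplicate.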
In general terms: Tetrazolium assays rely on reduction of a dye to a coloured formazan, in cell work by metabolically active cells.

Assay [3] relates to 8305C. Put plainly: Cytotoxicity against human 8305C cells after 24 hrs by MTT assay. The format is functional, cell-based. In outline: as §2
Assay [4] deals with 8305C. Put plainly: Induction of apoptosis in human 8305C cells assessed as caspase-3 positive cells at 5 uM after 24 hrs by immunohistochemical analysis. The format is functional, cell-based. In outline:
as §1

In assay [5] the test system is 8305C. Put plainly: Induction of apoptosis in human 8305C cells assessed as DNA fragmentation at 5 uM after 24 hrs by TUNEL assay (reference value: 2 +/- 1%). The format is functional.
In assay [6] the test system is FTC-133. Put plainly: Induction of apoptosis in human FTC-133 cells assessed as DNA fragmentation at 5 uM after 24 hrs by TUNEL assay (reference value: 3 +/- 1%). The assay is classed as functional.

As to `CN1O[C@@H](n2ccnn2)C[C@@H]1CO` (relative stereo), the result in assay [1] and in assay [4] was Active. Moreover, the IC50 (commonly the midpoint of a concentration-inhibition curve) in assay [2] came out at 6.53 µM; in assay [3], 7.96 µM.

As to `CN1O[C@H](n2cc(-c3ccc(F)cc3)nn2)C[C@@H]1CO` (relative stereo), the outcome in assay [1] and in assay [4] was Active. Moreover, the half-inhibitory concentration (IC50) is 5.85 µM in assay [2] and 6.85 µM in assay [3].

On to `CCCc1cn([C@@H]2C[C@H](CO)N(C)O2)nn1` (relative stereo), for which the result in assay [1] and in assay [4] was Active. Also, the IC50 in assay [2] was found to be 4.71 µM; in assay [3] it was 6.87 µM.

For `COc1ccc(-c2cn([C@@H]3C[C@H](CO)N(C)O3)nn2)cc1` (relative stereo), the outcome in assay [1] and in assay [4] was Active. Further, the IC50 in assay [2] was 6.48 µM; in assay [3], 7.18 µM.

`CN1O[C@H](n2cc(-c3ccccc3)nn2)C[C@@H]1CO` (relative stereo): the result in assay [1] and in assay [4] was Active. Moreover, the IC50 in assay [2] worked out at 6.33 µM; in assay [3] it was 8.76 µM.

Take `CCCc1cn([C@H]2C[C@H](CO)N(C)O2)nn1` (relative stereo): the outcome in assay [1] and in assay [4] was Active. For the same compound, the Activity in assay [5] is 90%; in assay [6], 95%. Also, the IC50 turned out to be 3.87 µM in assay [2] and 5.82 µM in assay [3].

Regarding `CCCCCc1ccc(-c2cn([C@H]3C[C@H](CO)N(C)O3)nn2)cc1` (relative stereo), the result in assay [1] and in assay [4] was Active. Further, the IC50 turned out to be 3.95 µM in assay [2] and 5.96 µM in assay [3].

As to `CN1O[C@@H](n2cc(-c3ccc(F)cc3)nn2)C[C@@H]1CO`, the outcome in assay [1] and in assay [4] was Active. For the same compound, the 50% inhibitory concentration (IC50) in assay [2] is 6.07 µM; in assay [3] it was 6.76 µM.

With `CCCCCc1ccc(-c2cn([C@@H]3C[C@H](CO)N(C)O3)nn2)cc1` (relative stereo), the result in assay [1] and in assay [4] was Active. The IC50 stood at 4.49 µM in assay [2] and 6.24 µM in assay [3].

Take `Nc1ccn([C@@H]2O[C@H](CO)[C@@H](O)C2(F)F)c(=O)n1` [GEMCITABINE]: the result in assay [1] and in assay [4] was Active. For the same compound, the IC50 was 3.36 µM in assay [2] and 4.53 µM in assay [3].

As to `CN1O[C@@H](n2cc(-c3ccccc3)nn2)C[C@@H]1CO` (relative stereo), the result in assay [1] and in assay [4] was Active. The IC50 in assay [2] amounted to 6.03 µM; in assay [3], 7.14 µM.

Take `CN1O[C@H](n2ccnn2)C[C@@H]1CO` (relative stereo): the result in assay [1] and in assay [4] was Active. Besides, the 50% inhibitory concentration (IC50) turned out to be 6.3 µM in assay [2] and 8.13 µM in assay [3].

Regarding `COc1ccc(-c2cn([C@H]3C[C@H](CO)N(C)O3)nn2)cc1` (relative stereo), the result in assay [1] and in assay [4] was Active. Also, the figures for the IC50 in assay [2] and in assay [3] were 7 µM and 8.01 µM, respectively.
